Measured values from ChEMBL document CHEMBL1154417, “In vitro antiviral activity of the novel, tyrosyl-based human immunodeficiency virus (HIV) type 1 protease inhibitor brecanavir (GW640385) in combination with other antiretrovirals and against a panel of protease inhibitor-resistant HIV” (Antimicrob Agents Chemother, 2007).
Calls of active or inactive are those of the source. The calls are words filed in the database; no cut-off is given here.

Experiments:
[1] = system: Human immunodeficiency virus 1; test: Ratio of EC50 for HIV1 drug resistant mutant isolates from protease inhibitor treated HIV patient to EC50 for drug sensitive HIV1 NL4-3; assay type: functional
How it was run: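 Recombinant virus assay with clinical isolates from PI-experienced patients (94 isolates). Fold change is the EC50 against each isolate over the EC50 against reference wild-type HIV-1 NL4-3.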

[2] = system: Human immunodeficiency virus 1; test: Antiviral activity against HIV1 BaL in human PBMC assessed as blockade of reverse transcriptase activity; assay type: functional, organism-based; details: Human immunodeficiency virus 1, BaL
How it was run: (§1)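 PHA-stimulated PBMCs, 8 × 10^6 cells/ml in RPMI with 20% FBS and 10% IL-2, preincubated 1 h at 37°C with compound serially diluted fourfold. Then infected with virus premixed with compound (IIIB for line 2, Ba-L for line 3). After 7 days, RT activity measured in supernatant. EC50 from mean percent inhibition; n = 3 for IIIB, 8 for Ba-L.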

Protease [3] = biological target: T1, Protease (Human immunodeficiency virus 1, UniProt Q9YQ12); test: Inhibition of HIV1 protease
T1 sequence (Q9YQ12 whole entry): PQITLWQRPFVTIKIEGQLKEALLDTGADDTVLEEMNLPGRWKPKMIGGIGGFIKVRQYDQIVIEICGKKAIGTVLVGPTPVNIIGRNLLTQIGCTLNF
How it was run: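 Ki derived either from a continuous fluorescence activity assay of HIV-1 protease or from the ratio of the dissociation first-order rate constant to the bimolecular association rate constant for enzyme–inhibitor binding.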

[4] = system: Human immunodeficiency virus 1; test: Antiviral activity against HIV1 NL4-3; assay type: functional, organism-based; details: Human immunodeficiency virus 1, NL4-3
Protease [5] = biological target: T1, Protease; test: Inhibition of HIV1 protease by fluorescent peptide substrate based assay
How it was run: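 HIV-1 protease Ki from a continuous fluorescence activity assay using a fluorescent peptide substrate. Alternatively, Ki was calculated from the association and dissociation rate constants of the enzyme-inhibitor complex.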

[6] = system: Human immunodeficiency virus 1; test: Antiviral activity against HIV1 drug resistant mutant isolates from protease inhibitor treated HIV patient; assay type: functional, organism-based
[7] = system: Human immunodeficiency virus 1; test: Antiviral activity against HIV1 HXB2 in human MT4 cells assessed as inhibition of viral-induced viral cytopathic effect in presence of 10% fetal bovine serum and 20% human serum by MTS assay; assay type: functional, organism-based; details: Human immunodeficiency virus 1, HXB2, MT4
How it was run: (§2)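 MT-4 cells batch-infected with HIV-1 HXB2 at MOI 0.0001 for 1 h at 37°C. Cells then plated at 4 × 10^4 per well onto serially diluted compound in medium containing 10% or 40% FBS, or 10–40% human serum. After 5 days, EC50 from MTS viability.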

[8] = system: Human immunodeficiency virus 1; test: Antiviral activity against HIV1 HXB2 in human MT4 cells assessed as inhibition of viral-induced viral cytopathic effect in presence of 10% fetal bovine serum and 40% human serum by MTS assay; assay type: functional, organism-based; details: Human immunodeficiency virus 1, HXB2, MT4; how it was run: as §2
[9] = system: Human immunodeficiency virus 1; test: Antiviral activity against HIV1 HXB2 in human MT4 cells assessed as inhibition of viral-induced viral cytopathic effect in presence of 10% fetal bovine serum by MTS assay; assay type: functional, organism-based; details: Human immunodeficiency virus 1, HXB2, MT4; how it was run: as §2
[10] = system: Human immunodeficiency virus 1; test: Antiviral activity against HIV1 HXB2 in human MT4 cells assessed as inhibition of viral-induced viral cytopathic effect in presence of 10% fetal bovine serum and 10% human serum by MTS assay; assay type: functional, organism-based; details: Human immunodeficiency virus 1, HXB2, MT4; how it was run: as §2
[11] = system: Human immunodeficiency virus 1; test: Antiviral activity against HIV1 HXB2 in human MT4 cells assessed as inhibition of viral-induced viral cytopathic effect in presence of 40% fetal bovine serum by MTS assay; assay type: functional, organism-based; details: Human immunodeficiency virus 1, HXB2, MT4; how it was run: as §2
[12] = system: Human immunodeficiency virus 1; test: Antiviral activity against HIV1 HXB2 in human MT4 cells assessed as inhibition of viral-induced viral cytopathic effect in presence of 10% fetal bovine serum and 30% human serum by MTS assay; assay type: functional, organism-based; details: Human immunodeficiency virus 1, HXB2, MT4; how it was run: as §2
[13] = system: Human immunodeficiency virus 1; test: Ratio of EC50 for HIV1 HXB2 in presence of 20% human serum to EC50 for HIV1 HXB2 in presence of 10% fetal bovine serum; assay type: functional; how it was run: as §2
[14] = system: Human immunodeficiency virus 1; test: Ratio of EC50 for HIV1 HXB2 in presence of 10% human serum to EC50 for HIV1 HXB2 in presence of 10% fetal bovine serum; assay type: functional; how it was run: as §2
[15] = system: Human immunodeficiency virus 1; test: Ratio of EC50 for HIV1 HXB2 in presence of 40% human serum to EC50 for HIV1 HXB2 in presence of 10% fetal bovine serum; assay type: functional; how it was run: as §2
[16] = system: Human immunodeficiency virus 1; test: Ratio of EC50 for HIV1 HXB2 in presence of 30% human serum to EC50 for HIV1 HXB2 in presence of 10% fetal bovine serum; assay type: functional; how it was run: as §2
[17] = system: Human immunodeficiency virus 1; test: Antiviral activity against HIV1 3B in human MT4 cells assessed as inhibition of viral-induced viral cytopathic effect by MTS assay; assay type: functional, organism-based; details: Human immunodeficiency virus 1, 3B
How it was run: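 MT-4 cells in RPMI 1640 with 20% FBS, 20% IL-2 and gentamicin, 5 × 10^5 cells/ml, infected with HIV-1 IIIB at 100 TCID50 per well for 1 h at 37°C. Cells diluted sixfold onto serially diluted compound and incubated 5 days. Cytopathic effect read by MTS staining at OD 492 nm. EC50 by Hill-equation curve fit; n = 8.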

[18] = Protein binding in human plasma; assay type: ADME, cell-free; details: read-out: PPB (converted)
[19] = Selectivity index, ratio of CCIC50 for human MT4 cells to IC50 for HIV1 3B; assay type: functional
[20] = system: Human immunodeficiency virus 1; test: Ratio of EC50 for HIV1 HXB2 in presence of 40% fetal bovine serum to EC50 for HIV1 HXB2 in presence of 10% fetal bovine serum; assay type: functional; how it was run: as §2
[21] = system: Human immunodeficiency virus 1; test: Ratio of EC50 for HIV1 HXB2 in presence of 40 mg/ml HSA and 1 mg/ml alpha1-acid glycoprotein to EC50 for HIV1 HXB2; assay type: functional
How it was run: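 Same MT-4/HXB2 batch-infection format (MOI 0.0001, 1 h, 4 × 10^4 cells/well, 5-day MTS read-out), run with 40 mg/ml human serum albumin plus 1 mg/ml α1-acid glycoprotein.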

[22] = Cytotoxicity against human MOLT4 cells; assay type: cell-based, MOLT-4; details: read-out: CCIC50
How it was run: (§3)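 Uninfected B- and T-cell lines were exposed to serially diluted compound up to a highest concentration of 25 μM. The cell culture 50% inhibitory concentration (CCIC50) was determined.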

[23] = system: Human immunodeficiency virus 1; test: Antiviral activity against HIV1 HXB2 in human HeLa cells up to 50 uM by HeLa-CD4 MAGI assay; assay type: functional, organism-based
How it was run: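 HeLa-CD4-LTR-β-gal cells grown in DMEM with 10% FBS and infected with HIV-1 HXB2 for a single round of infection. Read-out is β-galactosidase activity. Tested up to the solubility limit (about 50 μM). EC50 from 2 determinations.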

[24] = Cytotoxicity against human U937 cells; assay type: cell-based, U-937
[25] = Cytotoxicity against human MT4 cells; assay type: cell-based; details: read-out: CCIC50
How it was run: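 Mock-infected MT-4 cells run in parallel with the HIV-1 IIIB antiviral assay, in RPMI 1640 with FBS, IL-2 and gentamicin. Incubated 5 days at 37°C, 5% CO2, then MTS viability read at OD 492 nm. Highest concentration tested 25 μM. Reported as CCIC50.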

[26] = system: Human immunodeficiency virus 1; test: Antiviral activity against HIV1 HXB2 in human MT4 cells assessed as inhibition of viral-induced viral cytopathic effect by MTS assay; assay type: functional, organism-based; details: Human immunodeficiency virus 1, HXB2, MT4; how it was run: as §2
[27] = system: Human immunodeficiency virus 1; test: Antiviral activity against HIV1 3B in human PBMC assessed as blockade of reverse transcriptase activity; assay type: functional, organism-based; details: Human immunodeficiency virus 1, 3B; how it was run: as §1
[28] = Cytotoxicity against human IM9 cells; assay type: cell-based, IM-9; details: read-out: CCIC50; how it was run: as §3
[29] = system: Human immunodeficiency virus 1; test: Antiviral activity against HIV1 HXB2 in human HeLa cells by HeLa-CD4 MAGI assay; assay type: functional, organism-based; details: Human immunodeficiency virus 1, HXB2, HeLa
How it was run: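 HeLa-CD4-LTR-β-gal cells kept in DMEM with 10% FBS and infected with HIV-1 HXB2 in a single-round assay. Read-out is β-galactosidase activity; n = 2; tested up to about 50 μM, the solubility limit.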

SMILES | Ratio EC50 [1] | EC50 [2] [nM] | EC50 [4] [nM] | EC50 [6] [nM] | EC50 [7] [nM] | EC50 [8] [nM] | EC50 [9] [nM] | EC50 [10] [nM] | EC50 [12] [nM] | other results
CC(C)CN(C[C@@H](O)[C@H](Cc1ccccc1)NC(=O)O[C@H]1CCOC1)S(=O)(=O)c1ccc(N)cc1 | 13.7 | 57 | 15.3 | 190 |  |  |  |  |  | Ki (Protease [3]): 0.036 nM; Ki (Protease [5]): 0.057 nM
CC(C)CN(C[C@@H](O)[C@H](Cc1ccccc1)NC(=O)O[C@H]1CO[C@H]2OCC[C@H]21)S(=O)(=O)c1ccc(N)cc1 |  | 2.8 | 0.78 | 4.6 | 15 | 22 | 5.6 | 11 | 19 | EC50 [11]: 11 nM
CCC[C@@]1(CCc2ccccc2)CC(O)=C([C@H](CC)c2cccc(NS(=O)(=O)c3ccc(C(F)(F)F)cn3)c2)C(=O)O1 | 2.4 | 304 | 76.2 | 190 | 507 | 660 | 40.9 | 310 | 580 | Ratio EC50 [13]: 12.4; Ratio EC50 [14]: 7.7; Ratio EC50 [15]: 16; Ratio EC50 [16]: 14.1; Ki (Protease [5]): 0.008 nM
CC(C)(C)NC(=O)[C@@H]1CN(Cc2cccnc2)CCN1C[C@@H](O)C[C@@H](Cc1ccccc1)C(=O)N[C@H]1c2ccccc2C[C@H]1O.O | 26 |  | 9.8 | 220 |  |  |  |  |  | 
Cc1c(O)cccc1C(=O)N[C@@H](CSc1ccccc1)[C@H](O)CN1C[C@H]2CCCC[C@H]2C[C@H]1C(=O)NC(C)(C)C |  | 36 |  |  |  |  |  |  |  | 
COC(=O)N[C@H](C(=O)N[C@@H](Cc1ccccc1)[C@@H](O)CN(Cc1ccc(-c2ccccn2)cc1)NC(=O)[C@@H](NC(=O)OC)C(C)(C)C)C(C)(C)C [ATAZANAVIR] | 26 | 4.4 | 1.7 | 47 |  |  |  |  |  | 
Cc1nc(COc2ccc(C[C@H](NC(=O)O[C@H]3CO[C@H]4OCC[C@H]43)[C@H](O)CN(CC(C)C)S(=O)(=O)c3ccc4c(c3)OCO4)cc2)cs1 [BRECANAVIR] | 6.6 | 0.42 | 0.18 | 0.88 | 2.2 | 3.8 | 0.7 | 1.4 | 2.6 | Ratio EC50 [13]: 2.2; EC50 [17]: 0.44 nM; fraction unbound [18]: 0.02; Ratio [19]: >55000; Ratio EC50 [20]: 1.6; Ratio EC50 [21]: 8.2; CC50 [22]: > 25000 nM; Activity [23]: inactive; CC50 [24]: > 25000 nM; CC50 [25]: > 25000 nM; Ratio EC50 [14]: 1.9; EC50 [26]: 0.53 nM; Ratio EC50 [15]: 5.2; Ratio EC50 [16]: 3.6; EC50 [27]: 0.2 nM; EC50 [11]: 1.1 nM; CC50 [28]: > 25000 nM; EC50 [29]: > 90000 nM
Cc1cccc(C)c1OCC(=O)N[C@@H](Cc1ccccc1)[C@@H](O)C[C@H](Cc1ccccc1)NC(=O)[C@H](C(C)C)N1CCCNC1=O [LOPINAVIR] | 43 |  | 4.4 | 230 |  |  |  |  |  | 
